For data set [1], the target named is T1, Corticotropin-releasing factor receptor 1 (Rattus norvegicus, UniProt P35353).
T1 sequence (P35353 whole entry): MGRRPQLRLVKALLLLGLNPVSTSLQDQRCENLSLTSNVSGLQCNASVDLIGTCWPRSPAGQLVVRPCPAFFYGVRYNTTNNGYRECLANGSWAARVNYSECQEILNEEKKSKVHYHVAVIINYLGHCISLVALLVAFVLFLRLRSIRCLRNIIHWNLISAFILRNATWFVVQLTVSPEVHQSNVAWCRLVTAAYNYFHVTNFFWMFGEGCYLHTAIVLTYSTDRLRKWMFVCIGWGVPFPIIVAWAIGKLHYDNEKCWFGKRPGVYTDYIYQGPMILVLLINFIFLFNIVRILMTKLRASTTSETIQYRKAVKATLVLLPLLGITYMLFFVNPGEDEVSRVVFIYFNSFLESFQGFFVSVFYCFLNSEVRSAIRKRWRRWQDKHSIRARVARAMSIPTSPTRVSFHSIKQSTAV
Description: Displacement of [125]oCRF from rat cortex CRF1 receptor. The method, boiled down:
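Rat cortex binding used ¹²⁵I-ovine-CRF as radioligand. pIC50 ± SEM and IC50 are geometric means of at least three experimental runs.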

In data set [2] the test system is Rattus norvegicus. Description: Ex vivo displacement of [125]oCRF from CRF1 receptor in rat pituitary at 3.2 mg/kg, sc. Format: functional. The following applies: route subcutaneous. The method in brief: (§1)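 Rats received 3.2 mg/kg p.o. or s.c. per line, and cortex and pituitary binding of ¹²⁵I-oCRF was measured 1 h later by one of two methods. Homogenate method: 25 mg wet tissue/mL in PIPES pH 7.0 buffer, 40 pM ligand, 2 h at room temperature, centrifuged, filtered, scintillation counted. Autoradiographic method: male Sprague-Dawley rats (N = 4), 16 µm sections, 60 pM ligand, 1 h at room temperature. Nonspecific binding was set with 1 µM rat/human CRF. Percent inhibition is mean ± SD.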

Data set [3] deals with Rattus norvegicus. The experiment in a line: Ex vivo displacement of [125]oCRF from CRF1 receptor in rat cortex at 3.2 mg/kg, sc. Format: functional. The following applies: route subcutaneous. The method in brief:
as §1

Data set [4] deals with Rattus norvegicus. The experiment in a line: Ex vivo displacement of [125]oCRF from CRF1 receptor in rat pituitary at 3.2 mg/kg, po. Format: functional. The method in brief:
as §1

Data set [5] concerns Rattus norvegicus. Description: Ex vivo displacement of [125]oCRF from CRF1 receptor in rat cortex at 3.2 mg/kg, po. Format: functional. The method in brief: as §1
A short description of data set [6]: Dissociation constant, pKa of the compound. Format: physicochemical. The method in brief:
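UV spectrophotometric pKa determination, with the value extrapolated to 0% organic solvent.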

Data set [7] in a line: Solubility of the compound. It counts as physicochemical. The method, boiled down:
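Kinetic water solubility was measured in an in-house high-throughput assay.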

The target of data set [8] is T1, Corticotropin-releasing factor receptor 1. Description: Antagonist activity at rat cortex CRF1 receptor assessed as inhibition of CRF-stimulated adenylate cyclase activity. It counts as functional, tissue-based.
Data set [9] addresses Corticotropin-releasing factor receptor 1 (Rattus norvegicus) (UniProt P35353). Description: Inhibition of CRF1 receptor.
For data set [10], the system named is Rattus norvegicus. The experiment in a line: Attenuation of HPA axis activation in po dosed rat assessed as blockade of oCRF-induced elevation of plasma ACTH. Format: functional. The method, boiled down: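 Rats were dosed orally, then challenged with exogenous oCRF at 4 µg/kg i.v., and plasma ACTH was measured. The MED was judged against CRF alone by one-way ANOVA with Dunnett's post hoc test (N = 12). ID50 (p.o.) was calculated with a confidence interval.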

Data set [11] concerns the target T2, Corticotropin-releasing factor receptor 1 (Homo sapiens, UniProt P34998).
T2 sequence (P34998 whole entry): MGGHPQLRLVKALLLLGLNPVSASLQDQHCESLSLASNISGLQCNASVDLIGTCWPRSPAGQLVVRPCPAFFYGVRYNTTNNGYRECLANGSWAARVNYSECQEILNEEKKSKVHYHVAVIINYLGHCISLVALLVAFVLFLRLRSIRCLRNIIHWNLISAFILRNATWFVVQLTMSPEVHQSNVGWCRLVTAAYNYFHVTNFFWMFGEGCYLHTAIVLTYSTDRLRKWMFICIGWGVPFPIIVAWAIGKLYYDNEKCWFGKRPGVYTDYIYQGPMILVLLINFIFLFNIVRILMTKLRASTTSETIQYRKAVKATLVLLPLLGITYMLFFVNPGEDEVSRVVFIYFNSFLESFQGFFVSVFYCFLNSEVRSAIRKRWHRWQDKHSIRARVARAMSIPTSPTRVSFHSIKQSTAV
Description: Antagonist activity at human CRF1 receptor endogenously expressed in human IMR32 cells. Format: functional, cell-based, IMR-32.

A short description of data set [12]: Solubility at pH 7. It counts as physicochemical. Conditions: buffer.
Data set [13] is described as follows: Solubility at pH 2. It counts as physicochemical. Conditions: buffer.

The structures appear in SMILES notation. In brackets after ≈: the same amount, converted by molar mass.

With `C/C=C(\CC)Oc1cc(C)nc(Oc2c(C)cc(C)cc2C)c1C` (mixture of isomers), the IC50 (as a rule, the concentration at which inhibition is half-maximal) in data set [1] was 16 nM. Also, the inhibition in vivo (usually the drop in the measured response relative to a control, in per cent) at 3.2 mg/kg was found to be 55% in the data set on Rattus norvegicus [2] and 75% in the data set on Rattus norvegicus [3].
On to `CCC(CC)Oc1cc(C)nc(Oc2c(C)cc(O)cc2C)c1C`, for which, in data set [1], the IC50 was determined as 1400 nM.
Consider `CCOc1cc(C)c(Oc2nc(C)cc(OC(CC)CC)c2C)c(C)c1`, for which the IC50 in data set [1] turned out to be 20 nM. In addition, the results for the inhibition in vivo at 3.2 mg/kg in the data set on Rattus norvegicus [4] and with Rattus norvegicus [5] were 33% and 43%, respectively.
Regarding `CCC(CC)Oc1cc(C)nc(Oc2c(C)cc(C=O)cc2C)c1C`, the IC50 in data set [1] was 40 nM.
Compound `CCC(CC)Oc1c(C)c(C)nc(Oc2c(C)cc(C)cc2C)c1C` yielded an IC50 in data set [1] of 180 nM.
For `CCC(CC)Oc1cc(C)nc(Oc2c(C)cc(CO)cc2C)c1C`, the IC50 in data set [1] was found to be 61 nM. Further, the inhibition in vivo at 3.2 mg/kg was -20% with Rattus norvegicus [4] and 42% with Rattus norvegicus [5].
In [1], `CCc1cc(C)c(Oc2nc(C)cc(OC(CC)CC)c2C)c(C)c1` showed an IC50 of 11 nM. Moreover, the values for the inhibition in vivo at 3.2 mg/kg in the data set on Rattus norvegicus [2] and in the data set on Rattus norvegicus [3] were 56% and 55%, respectively.
Compound `CCC(CC)Oc1cc(C)nc(Oc2c(C)cc(C)cc2C)c1C(=O)O` registered a half-inhibitory concentration (IC50) in [1] of over 10000 nM.
As to `CCC(CC)Oc1cc(C)nc(Oc2c(C)cc(C)nc2C)c1C`, the pKa – broadly, the pH at which an ionisable group is half protonated – in data set [6] turned out to be 4.97. This compound showed an IC50 in [1] of 10 nM. For the same compound, the inhibition in vivo at 3.2 mg/kg in the data set on Rattus norvegicus [2] was 6%; in the data set on Rattus norvegicus [3], 70%. Moreover, in data set [7], the concentration in solution (solubility) was 10 µg/mL (≈ 30.4 µM).
`CCC(CC)Oc1cc(C)nc(Oc2c(C)cc(I)cc2C)c1C` showed an IC50 in data set [1] of 12 nM. Moreover, the inhibition in vivo at 3.2 mg/kg in the data set with Rattus norvegicus [2] came out at 72%; in the data set on Rattus norvegicus [3], 27%.
For the compound `CCC(CC)Oc1cc(C)nc(Oc2c(C)cc(C)cc2C)c1N(C)C`, the IC50 in data set [1] amounted to 25 nM.
In data set [1], `CCC(CC)Oc1cc(C)nc(Oc2c(C)cc(C(N)=O)cc2C)c1C` returned an IC50 of 18 nM. Besides, the inhibition in vivo at 3.2 mg/kg worked out at 15% with Rattus norvegicus [4] and 33% with Rattus norvegicus [5].
The compound `CCc1c(OC(CC)CC)cc(C)nc1Oc1c(C)cc(C)cc1C` registered an IC50 in [1] of 9.1 nM. In addition, the inhibition in vivo at 3.2 mg/kg was found to be 66% in the data set with Rattus norvegicus [2] and 57% in the data set with Rattus norvegicus [3].
As for `CCC(CC)Oc1cc(C)nc(Oc2c(C)cc(Cl)cc2C)c1C`, the IC50 in [1] worked out at 5.5 nM. Moreover, the inhibition in vivo at 3.2 mg/kg in the data set on Rattus norvegicus [4] worked out at 76%; in the data set on Rattus norvegicus [5] it was 66%.
Regarding `CCc1c(C)nc(Oc2c(C)cc(C)cc2C)c(C)c1OC(CC)CC`, the IC50 in data set [1] is over 10000 nM.
Consider `CCC(CC)Oc1cc(C)nc(Oc2c(C)cc(C)cc2C)c1Br`, for which, in data set [1], the IC50 is 9.8 nM.
In turn, `CCC(CC)Oc1cc(C)nc(Oc2c(C)cc(F)cc2C)c1C` returned an IC50 in [1] of 32 nM.
The compound `CCC(CC)Oc1cc(C)nc(Oc2c(C)cc(C)cc2C)c1C` had a pKa in data set [6] of 3.5. The Ki (commonly the dissociation constant of the complex between target and ligand, obtained from inhibition or displacement) in [8] worked out at 7.6 nM; in [11], 8.5 nM. Further, the IC50 in data set [1] and in [9] was 6.8 nM throughout. Also, the ED50 in the data set with Rattus norvegicus [10] (read-out: ID50 (the source's name)) came out at 35 mg/kg. Moreover, the minimal effective dose in the data set on Rattus norvegicus [10] (read-out: MED) turned out to be 10 mg/kg. The inhibition in vivo at 3.2 mg/kg in the data set on Rattus norvegicus [4] was determined as 72%; in the data set with Rattus norvegicus [5], 75%. The solubility – broadly, the dissolved amount per volume that the medium holds – in data set [12] was 0.2 µg/mL (≈ 0.611 µM); in data set [13], 3 µg/mL (≈ 9.16 µM); in data set [7], under 1 µg/mL.
In data set [1], `CCC(CC)Oc1cc(C)nc(Oc2c(C)cc(C)cc2C)c1C(=O)OC` showed an IC50 of 470 nM.
Compound `Cc1cc(C)c(Oc2nc(C)cc(OC3CCOC3)c2C)c(C)c1` (stereo unspecified) returned an IC50 in data set [1] of 100 nM.
With `CCC(CC)Oc1nc(C)cc(Oc2c(C)cc(C)cc2C)c1C`, in data set [9], half-maximal inhibition (IC50) required 3400 nM.
`CCC(CC)Oc1cc(C)nc(Oc2c(C)cccc2C)c1C` came in with an IC50 in data set [1] of 110 nM.
The compound `CCC(COC)Oc1cc(C)nc(Oc2c(C)cc(C)cc2C)c1C` (stereo unspecified) gave an IC50 in data set [1] of 11 nM. Besides, the inhibition in vivo at 3.2 mg/kg in the data set on Rattus norvegicus [2] is 49%; in the data set with Rattus norvegicus [3], 75%.
Consider `CCC(C)Oc1cc(C)nc(Oc2c(C)cc(C)cc2C)c1C` (stereo unspecified), for which the IC50 in data set [1] turned out to be 28 nM. For the same compound, the inhibition in vivo at 3.2 mg/kg came out at 42% with Rattus norvegicus [2] and 74% in the data set with Rattus norvegicus [3].
Turning to `CCC(CC)Oc1cc(C)nc(Oc2c(C)cc(COC)cc2C)c1C`, the IC50 in data set [1] was found to be 3.2 nM. Besides, the inhibition in vivo at 3.2 mg/kg in the data set with Rattus norvegicus [4] was found to be 12%; with Rattus norvegicus [5] it was 57%.
Consider `CCC(CC)Oc1cc(C)nc(Oc2c(C)cc(C)cc2C)c1[N+](=O)[O-]`, for which, in data set [1], the IC50 stood at 15 nM. For the same compound, the inhibition in vivo at 3.2 mg/kg with Rattus norvegicus [2] turned out to be 35%; in the data set with Rattus norvegicus [3], 59%.
In [1], `CCC(CC)Oc1cc(C)nc(Oc2c(C)cc(OC)cc2C)c1C` had an IC50 of 2 nM. For the same compound, the inhibition in vivo at 3.2 mg/kg came to 55% in the data set on Rattus norvegicus [4] and 75% in the data set with Rattus norvegicus [5].
`CCC(CC)Oc1cc(C)nc(Oc2c(C)cc(C)cc2C)c1`: in data set [1], the IC50 was 150 nM.
Still for that read-out and setting: the result for `CCC(CC)Oc1cc(C)nc(Oc2c(C)cc(OC(C)C)cc2C)c1C` reads 110 nM; that for `CCC(CC)Oc1cc(C)nc(Oc2c(C)cc(C(C)(C)O)cc2C)c1C`, 40 nM.
In turn, `CCC(CC)Oc1cc(C)nc(Oc2c(C)cc(C)cc2C)c1N` had an IC50 in data set [1] of 12 nM. For the same compound, the inhibition in vivo at 3.2 mg/kg in the data set with Rattus norvegicus [2] came out at 51%; with Rattus norvegicus [3], 78%.
With `CCC(CC)Oc1cc(C)nc(Oc2c(C)cc(Br)cc2C)c1C`, in data set [1], the half-maximal inhibitory concentration (IC50) stood at 2.6 nM. The figures for the inhibition in vivo at 3.2 mg/kg in the data set on Rattus norvegicus [4] and with Rattus norvegicus [5] were 84% and 47%, respectively.
On to `CCc1cc(OC(CC)CC)c(C)c(Oc2c(C)cc(C)cc2C)n1`, for which the IC50 in [1] came to 86 nM.
As to `CCCc1cc(C)c(Oc2nc(C)cc(OC(CC)CC)c2C)c(C)c1`, in data set [1], the IC50 stood at 9.8 nM. The inhibition in vivo at 3.2 mg/kg is 34% in the data set on Rattus norvegicus [2] and 42% in the data set on Rattus norvegicus [3].

(Values after ChEMBL document CHEMBL1143117, “Synthesis and SAR of 2-aryloxy-4-alkoxy-pyridines as potent orally active corticotropin-releasing factor 1 receptor antagonists” (J Med Chem, 2008).)
